The results in this text go back to ChEMBL document CHEMBL1152488, “Synthesis and evaluation of pyrido[1,2-a]pyrimidines as inhibitors of nitric oxide synthases” (Eur J Med Chem, 2009).

The target in data set [1] is T1, Nitric oxide synthase 3 (Homo sapiens) (UniProt P29474).
T1 sequence (whole entry): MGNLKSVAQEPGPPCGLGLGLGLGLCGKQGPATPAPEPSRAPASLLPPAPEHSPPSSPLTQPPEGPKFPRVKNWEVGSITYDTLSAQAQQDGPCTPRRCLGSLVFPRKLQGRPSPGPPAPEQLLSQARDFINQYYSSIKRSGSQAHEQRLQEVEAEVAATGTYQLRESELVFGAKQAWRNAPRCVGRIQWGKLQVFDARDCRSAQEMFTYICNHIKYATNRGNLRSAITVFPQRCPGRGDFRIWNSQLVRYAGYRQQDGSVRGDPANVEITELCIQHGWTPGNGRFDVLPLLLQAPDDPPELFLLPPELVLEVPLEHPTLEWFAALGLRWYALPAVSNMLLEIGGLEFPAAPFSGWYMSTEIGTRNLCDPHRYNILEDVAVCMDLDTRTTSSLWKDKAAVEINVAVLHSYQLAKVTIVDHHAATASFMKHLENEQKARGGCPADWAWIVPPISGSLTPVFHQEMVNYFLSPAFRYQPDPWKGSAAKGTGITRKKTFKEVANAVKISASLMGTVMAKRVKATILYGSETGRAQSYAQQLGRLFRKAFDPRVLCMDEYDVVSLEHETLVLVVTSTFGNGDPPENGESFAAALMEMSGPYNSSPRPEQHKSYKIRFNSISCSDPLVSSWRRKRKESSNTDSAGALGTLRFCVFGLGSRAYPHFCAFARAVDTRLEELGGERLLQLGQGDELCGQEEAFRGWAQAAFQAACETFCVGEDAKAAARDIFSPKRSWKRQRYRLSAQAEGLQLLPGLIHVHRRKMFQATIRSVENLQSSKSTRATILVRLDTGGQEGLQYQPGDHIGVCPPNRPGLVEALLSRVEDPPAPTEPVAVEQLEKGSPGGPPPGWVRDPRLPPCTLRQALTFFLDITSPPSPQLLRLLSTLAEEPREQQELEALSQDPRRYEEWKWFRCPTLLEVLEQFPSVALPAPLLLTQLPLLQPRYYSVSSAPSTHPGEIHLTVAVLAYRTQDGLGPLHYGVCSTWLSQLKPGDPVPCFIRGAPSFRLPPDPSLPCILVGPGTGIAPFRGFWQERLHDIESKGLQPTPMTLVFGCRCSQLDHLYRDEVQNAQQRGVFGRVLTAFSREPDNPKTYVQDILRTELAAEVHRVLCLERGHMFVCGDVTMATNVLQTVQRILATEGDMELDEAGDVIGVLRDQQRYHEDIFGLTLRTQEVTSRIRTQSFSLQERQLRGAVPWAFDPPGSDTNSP
In words: Inhibition of human eNOS assessed as residual activity at 100 uM by Griess assay relative to control. In a few lines: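 Human eNOS expressed in Pichia pastoris. Incubated 20 min at 37 °C in triethanolamine pH 7.5 with 0.5 mM Ca2+, CaM, H4B 10 µM, FAD/FMN 5 µM, NADPH 0.5 mM, L-arginine 1 mM and compound at 100 µM final. Nitrite read by Griess (543 nm) after LDH/pyruvate NADPH removal; % of 1% DMSO control from 5 experiments.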
For orientation: The Griess reaction detects nitrite, a stable product of nitric oxide.

The test system of a further data set is RAW264.7. In words: Cytotoxicity against mouse RAW264.7 cells at 100 uM. The format is cell-based. The conditions noted are these: raw264.7, 100 µM.
The target in data set [2] is Nitric oxide synthase 1 (Rattus norvegicus) (UniProt P29476). Briefly: Inhibition of rat recombinant nNOS expressed in Saccharomyces cerevisiae assessed as conversion of [gamma-14C]L-arginine to [14C]L-citrulline at 100 uM by radioactive assay relative to control. Further details: scale not given: the % may be the effect or the level left. In a few lines:
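Purified enzymes: rat nNOS from S. cerevisiae, murine iNOS and bovine eNOS from E. coli. Reaction 5 min at 37 °C in 50 mM Hepes pH 7.4 with DTT, 1 mM NADPH, H4B, FAD, FMN, [14C]L-arginine (2.5 µM L-arginine) and 100 µM compound in 1% DMSO. nNOS/eNOS also got 1 mM CaCl2 and CaM, which iNOS lacked. [14C]citrulline isolated on Dowex and counted by scintillation; % of DMSO control, n=3.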

Data set [3] deals with Nitric oxide synthase, inducible (Homo sapiens) (UniProt P35228). In words: Inhibition of human iNOS expressed in insect Sf9 cells assessed as residual activity at 100 uM by Griess assay relative to control. In a few lines: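 Human iNOS made in Sf9 cells, incubated at 37 °C for 20 min in 50 mM triethanolamine pH 7.5 with 1 mM Mg2+, FAD/FMN 5 µM each, 0.5 mM NADPH, 10 µM H4B, CaM and 1 mM L-arginine. Compound 100 µM final. NADPH cleared with lactate dehydrogenase/pyruvate before Griess reaction (543 nm). Residual activity relative to 1% DMSO control; mean of 5 experiments.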
Chain of Nitric oxide synthase, inducible (Homo sapiens) (P35228 whole entry): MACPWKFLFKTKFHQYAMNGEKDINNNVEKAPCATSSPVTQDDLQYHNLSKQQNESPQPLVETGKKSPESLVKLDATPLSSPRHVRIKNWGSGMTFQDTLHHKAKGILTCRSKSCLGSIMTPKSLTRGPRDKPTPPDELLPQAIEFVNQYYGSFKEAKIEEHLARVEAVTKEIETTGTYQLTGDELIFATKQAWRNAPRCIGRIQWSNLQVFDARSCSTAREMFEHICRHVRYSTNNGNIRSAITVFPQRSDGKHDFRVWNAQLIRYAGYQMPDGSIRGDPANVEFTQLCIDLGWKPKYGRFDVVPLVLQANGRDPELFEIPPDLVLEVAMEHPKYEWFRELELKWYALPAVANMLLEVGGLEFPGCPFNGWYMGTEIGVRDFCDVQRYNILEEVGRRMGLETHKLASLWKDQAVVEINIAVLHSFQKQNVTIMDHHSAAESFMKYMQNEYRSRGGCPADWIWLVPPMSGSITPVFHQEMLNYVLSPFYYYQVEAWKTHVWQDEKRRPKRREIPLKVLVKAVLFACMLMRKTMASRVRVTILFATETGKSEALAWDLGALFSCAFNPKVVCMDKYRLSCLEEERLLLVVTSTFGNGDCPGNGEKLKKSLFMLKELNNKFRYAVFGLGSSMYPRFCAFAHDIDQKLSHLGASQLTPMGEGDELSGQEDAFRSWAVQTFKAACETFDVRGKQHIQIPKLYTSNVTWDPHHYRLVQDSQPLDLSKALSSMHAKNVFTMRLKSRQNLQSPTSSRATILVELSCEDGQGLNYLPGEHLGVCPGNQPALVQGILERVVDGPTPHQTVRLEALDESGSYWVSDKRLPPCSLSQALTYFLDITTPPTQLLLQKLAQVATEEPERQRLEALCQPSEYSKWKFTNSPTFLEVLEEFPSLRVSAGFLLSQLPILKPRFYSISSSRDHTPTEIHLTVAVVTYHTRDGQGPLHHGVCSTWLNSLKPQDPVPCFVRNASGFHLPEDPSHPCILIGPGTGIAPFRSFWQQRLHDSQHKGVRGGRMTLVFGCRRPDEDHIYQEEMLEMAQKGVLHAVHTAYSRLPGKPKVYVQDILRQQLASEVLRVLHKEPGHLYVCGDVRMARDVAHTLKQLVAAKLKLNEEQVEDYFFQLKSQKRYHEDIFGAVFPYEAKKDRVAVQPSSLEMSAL

Structures are written as SMILES.

Chain of Nitric oxide synthase 1 (Rattus norvegicus) (P29476 whole entry): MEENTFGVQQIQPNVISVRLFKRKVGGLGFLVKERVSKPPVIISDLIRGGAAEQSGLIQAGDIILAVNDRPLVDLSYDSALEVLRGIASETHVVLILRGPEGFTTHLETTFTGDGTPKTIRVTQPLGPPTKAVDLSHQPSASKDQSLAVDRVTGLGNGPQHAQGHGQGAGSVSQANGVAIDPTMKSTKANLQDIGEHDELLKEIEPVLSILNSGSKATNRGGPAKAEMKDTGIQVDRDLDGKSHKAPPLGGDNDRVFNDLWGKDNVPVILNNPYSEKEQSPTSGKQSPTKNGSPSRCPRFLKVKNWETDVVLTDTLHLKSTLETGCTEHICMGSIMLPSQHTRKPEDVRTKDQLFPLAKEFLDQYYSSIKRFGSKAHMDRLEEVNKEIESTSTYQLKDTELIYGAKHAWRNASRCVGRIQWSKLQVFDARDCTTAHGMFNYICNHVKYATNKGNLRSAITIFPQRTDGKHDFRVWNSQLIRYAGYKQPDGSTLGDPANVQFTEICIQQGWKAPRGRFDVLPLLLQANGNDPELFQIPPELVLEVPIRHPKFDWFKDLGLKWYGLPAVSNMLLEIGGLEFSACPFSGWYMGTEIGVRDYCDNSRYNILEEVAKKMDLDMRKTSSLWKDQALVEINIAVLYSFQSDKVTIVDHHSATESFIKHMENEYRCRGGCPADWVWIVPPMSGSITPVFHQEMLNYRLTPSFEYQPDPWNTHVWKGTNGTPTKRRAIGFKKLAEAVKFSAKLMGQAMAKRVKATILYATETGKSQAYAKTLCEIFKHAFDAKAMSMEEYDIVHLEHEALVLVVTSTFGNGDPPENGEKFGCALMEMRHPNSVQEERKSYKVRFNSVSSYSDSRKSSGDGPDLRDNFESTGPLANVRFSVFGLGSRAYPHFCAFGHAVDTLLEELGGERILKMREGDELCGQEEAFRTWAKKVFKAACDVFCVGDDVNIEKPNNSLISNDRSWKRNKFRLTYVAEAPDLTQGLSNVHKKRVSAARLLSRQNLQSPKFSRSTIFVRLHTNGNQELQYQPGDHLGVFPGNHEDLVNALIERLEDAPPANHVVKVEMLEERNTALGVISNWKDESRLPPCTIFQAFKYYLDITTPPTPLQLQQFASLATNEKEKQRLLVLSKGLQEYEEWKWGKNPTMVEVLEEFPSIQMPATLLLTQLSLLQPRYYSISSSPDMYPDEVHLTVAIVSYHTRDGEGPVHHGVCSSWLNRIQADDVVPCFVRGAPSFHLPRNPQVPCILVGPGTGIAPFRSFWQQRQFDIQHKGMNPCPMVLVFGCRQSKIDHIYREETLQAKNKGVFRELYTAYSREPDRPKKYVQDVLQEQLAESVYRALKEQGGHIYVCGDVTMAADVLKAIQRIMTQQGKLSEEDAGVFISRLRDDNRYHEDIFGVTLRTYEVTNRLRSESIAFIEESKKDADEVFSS

In the case of `COc1ccc(C(=O)C2CN=C3C=C(C)C=CN3C2)cc1F.[O-][Cl+3]([O-])([O-])O` (configuration not stated), the Activity is 84% in data set [1], “Non-toxic” in the data set on RAW264.7, 69% in data set [2] and 102% in data set [3].

`CC1=CC=CC2=NCC(C(=O)c3ccc(Br)cc3)CN12` (configuration not stated): the Activity in data set [1] is 86%; in data set [3], 93%.

For `CCSC(=N)N`, the Activity in data set [1] came to 37%; in data set [3], 6%.

Turning to `O=C(c1ccc(Cl)c(Cl)c1)C1CN=C2C=CC=CN2C1.[O-][Cl+3]([O-])([O-])O` (configuration not stated), the Activity in data set [1] was 89%; with RAW264.7, “Non-toxic”; in data set [2] it was 87%; in data set [3], 105%.

For the compound `COc1ccc2cc(C(=O)C3CN=C4C=C(C)C=CN4C3)ccc2c1` (configuration not stated), the Activity in data set [1] was determined as 98%; in data set [3], 88%.

For the compound `CC1=CC2=NCC(C(=O)c3ccc(Br)cc3)CN2C=C1` (configuration not stated), the Activity in data set [1] was 73%; in data set [3] it was 69%.

For `CC1=CC2=NCC(C(=O)c3ccc(Cl)cc3)CN2C=C1` (configuration not stated), the Activity was determined as 7% in data set [1] and 50% in data set [3].

For `CC(=N)NCc1cccc(CN)c1`, the Activity amounted to 105% in data set [1] and 5% in data set [3].

On to `CC1=CC2=NCC(C(=O)c3ccc(-c4ccc(Br)cc4)cc3)CN2C(C)=C1` (configuration not stated), for which the Activity came to 15% in data set [1], 58% in data set [2] and 89% in data set [3].

With `CC1=CC2=NCC(C(=O)c3ccc(-c4ccc(C#N)cc4)cc3)CN2C=C1.Cl` (configuration not stated), the Activity in data set [1] is 55%; with RAW264.7, “Non-toxic”; in data set [2], 43%; in data set [3] it was 55%.

`CC1=CC2=NCC(C(=O)c3ccc(OCc4ccc(Cl)cc4)cc3)CN2C=C1.[O-][Cl+3]([O-])([O-])O` (configuration not stated): the Activity is 8% in data set [1], “Non-toxic” in the data set with RAW264.7, 49% in data set [2] and 94% in data set [3].

Turning to `CCCNC(=N)NCCC[C@H](N)C(=O)O`, the results for the Activity in data set [1] and in data set [3] were 96% and 95%, respectively.

As to `CC1=CC2=NCC(C(=O)c3ccc(OCc4ccc(Br)cc4)cc3)CN2C=C1.Cl` (configuration not stated), the Activity in data set [1] was 16%; in the data set with RAW264.7, “Non-toxic”; in data set [2] it was 62%; in data set [3] it was 83%.

As for `O=C(c1ccc2ccccc2c1)C1CN=C2C=CC=CN2C1` (configuration not stated), the Activity was 60% in data set [1] and 93% in data set [3].

As for `CC1=CC=CC2=NCC(C(=O)c3ccc(F)cc3)CN12.[O-][Cl+3]([O-])([O-])O` (configuration not stated), the Activity was 77% in data set [1], “Non-toxic” in the data set on RAW264.7, 83% in data set [2] and 88% in data set [3].

On to `CC1=CC2=NCC(C(=O)c3ccc(F)cc3)CN2C=C1` (configuration not stated), for which the values for the Activity in data set [1] and in data set [3] were 77% and 78%, respectively.

Consider `O=C(c1ccc(Br)cc1)C1CN=C2C=CC=CN2C1` (configuration not stated), for which the Activity was 85% in data set [1] and 110% in data set [3].

`CC1=CC2=NCC(C(=O)c3ccc(-c4ccccc4)cc3)CN2C=C1` (configuration not stated): the Activity in data set [1] was found to be 8%; in data set [3], 17%.

With `COc1ccc(-c2ccc(C(=O)C3CN=C4C=C(C)C=CN4C3)cc2)cc1.Cl` (configuration not stated), the Activity was 57% in data set [1], “Non-toxic” with RAW264.7, 29% in data set [2] and 49% in data set [3].

Turning to `CC1=CC2=NCC(C(=O)c3ccc4cc(C)ccc4c3)CN2C=C1.[O-][Cl+3]([O-])([O-])O` (configuration not stated), the Activity in data set [1] is 11%; with RAW264.7, “Non-toxic”; in data set [2] it was 69%; in data set [3], 103%.

As to `CC1=CC2=NCC(C(=O)c3ccc4cc(C)ccc4c3)CN2C(C)=C1.[O-][Cl+3]([O-])([O-])O` (configuration not stated), the Activity is 86% in data set [1], “Non-toxic” in the data set with RAW264.7, 55% in data set [2] and 83% in data set [3].

Take `CC1=CC=CC2=NCC(C(=O)c3ccc4ccccc4c3)CN12` (configuration not stated): the Activity in data set [1] is 75%; in data set [3], 89%.

With `CC1=CC2=NCC(C(=O)c3ccc4ccccc4c3)CN2C=C1` (configuration not stated), the Activity turned out to be 60% in data set [1] and 47% in data set [3].

For the compound `N=C(NCCC[C@H](N)C(=O)O)N[N+](=O)[O-]`, the Activity in data set [1] stood at 25%; in data set [2], 2%; in data set [3] it was 48%.

For the compound `CC1=CC=CC2=NCC(C(=O)c3ccc(C)cc3)CN12.[O-][Cl+3]([O-])([O-])O` (configuration not stated), the Activity result in the data set with RAW264.7 is “Non-toxic”; in data set [2] it was 76%.

Take `CC1=CC2=NCC(C(=O)c3ccccc3)CN2C=C1` (configuration not stated): the figures for the Activity in data set [1] and in data set [3] were 72% and 63%, respectively.

Regarding `COc1ccc(C(=O)C2CN=C3C=CC=C(C)N3C2)cc1OC.[O-][Cl+3]([O-])([O-])O` (configuration not stated), the Activity result was “Non-toxic” with RAW264.7 and 100% in data set [2].

On to `CC1=CC2=NCC(C(=O)c3ccc(-c4ccc(Br)cc4)cc3)CN2C=C1.[O-][Cl+3]([O-])([O-])O` (configuration not stated), for which the Activity was 17% in data set [1], “Non-toxic” in the data set with RAW264.7, 10% in data set [2] and 120% in data set [3].

Consider `CC1=CC2=NCC(C(=O)c3ccc(OCc4ccc(C#N)cc4)cc3)CN2C=C1.[O-][Cl+3]([O-])([O-])O` (configuration not stated), for which the Activity is 78% in data set [1], “Non-toxic” in the data set with RAW264.7, 60% in data set [2] and 105% in data set [3].
